Values after ≈ are worked out from the molar mass of the structure shown. Active and inactive are the calls of the source. The rule behind the calls is not given here.

Assay [1] concerns Escherichia coli. Nature of the assay: Inhibition of Escherichia coli MurD ligase catalyzed addition of D-Glu to UDP-MurNAc-L-Ala assessed as residual activity at 500 uM after 15 mins by colorimetric analysis. The gist of the method: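 E. coli MurD activity read by malachite green detection of released orthophosphate, with 0.01% Triton X-100 present. Residual activity (%) measured with 500 μM test compound. Values are the mean of two independent experiments, with standard deviations within ±10% of the mean.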

A short description of assay [2]: Inhibition of Escherichia coli MurD ligase catalyzed addition of D-Glu to UDP-MurNAc-L-Ala after 15 mins by colorimetric analysis. An outline of the steps:
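Malachite green colorimetric detection of orthophosphate released by E. coli MurD ligase, with 0.01% Triton X-100 present to avoid aggregate-based nonspecific inhibition. IC50 is taken as the inhibitor concentration that leaves 50% residual enzyme activity.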

Another assay has as its system Enterococcus faecalis. Nature of the assay: Antibacterial activity against Enterococcus faecalis ATCC 29212 after 18 to 24 hrs by CLSI method. The assay is classed as functional.
The subject of assay [3] is Escherichia coli. Nature of the assay: Antibacterial activity against Escherichia coli ATCC 25922 after 18 to 24 hrs by CLSI method. In kind it is functional, organism-based.
The next assay has as its system Pseudomonas aeruginosa. Nature of the assay: Antibacterial activity against Pseudomonas aeruginosa ATCC 27853 after 18 to 24 hrs by CLSI method. In kind it is functional, organism-based.
The test system of the next assay is Staphylococcus aureus. As to the kind of experiment: Antibacterial activity against Staphylococcus aureus ATCC 29213 after 18 to 24 hrs by CLSI method. The assay is classed as functional.

On to `O=C(O)CC[C@@H](NC(=O)c1ccc2ccn(Cc3ccc(OCC(=O)O)cc3)c2c1)C(=O)O`, for which the Activity in the assay on Escherichia coli [1] is 94%.

With `O=C(O)CC[C@@H](NC(=O)c1cc(CNc2ccc(/C=C3\SC(=S)NC3=O)cc2)ccc1O)C(=O)O`, in assay [2], the IC50 (commonly the concentration that gives 50% inhibition) came out at 124 µM.

As for `O=C(O)CC[C@@H](NC(=O)c1cccc(CNc2ccc(OCC(=O)O)cc2)c1)C(=O)O`, the Activity in the assay on Escherichia coli [1] was 87%.

The compound `O=C(O)CC[C@@H](NC(=O)c1cccc(CN(C(=O)CC(=O)O)c2ccc(/C=C3\SC(=S)NC3=O)cc2)c1)C(=O)O` returned an IC50 in assay [2] of 3 µM. Also, in the assay on Enterococcus faecalis, the MIC (in general, the lowest concentration found to suppress growth) was found to be 128 µg/mL (≈ 219 µM). For the same compound, the outcome in the assay on Escherichia coli [3] and with Pseudomonas aeruginosa was inactive.

For the compound `O=C(O)CC[C@@H](NC(=O)c1cccc(CN(C(=O)C(=O)O)c2ccc(/C=C3\SC(=O)NC3=O)cc2)c1)C(=O)O`, the IC50 in assay [2] came out at 40 µM.

Turning to `N=C1NC(=O)/C(=C/c2ccc(NCc3cccc(C(=O)N[C@H](CCC(=O)O)C(=O)O)c3)cc2)S1`, the Activity with Escherichia coli [1] was 85%.

On to `O=C(O)/C=C/c1ccc(NCc2cccc(C(=O)N[C@H](CCC(=O)O)C(=O)O)c2)cc1`, for which, in the assay on Escherichia coli [1], the Activity was determined as 96%.

The compound `O=C(O)CC[C@@H](NC(=O)c1cccc(CN(C(=O)C(=O)O)c2ccc(/C=C3\SC(=S)NC3=O)cc2)c1)C(=O)O` displayed a half-inhibitory concentration (IC50) in assay [2] of 5 µM.

In assay [2], `O=C(O)CCC(=O)N(Cc1cccc(C(=O)N[C@H](CCC(=O)O)C(=O)O)c1)c1ccc(/C=C2\SC(=S)NC2=O)cc1` showed a concentration for half-maximal inhibition (IC50) of 7 µM. Further, the MIC in the assay with Staphylococcus aureus and with Enterococcus faecalis was 128 µg/mL (≈ 213 µM) each time. Besides, the result with Escherichia coli [3] and with Pseudomonas aeruginosa was inactive.

As to `O=C(O)CCC(=O)N(Cc1cccc(C(=O)N[C@H](CCC(=O)O)C(=O)O)c1)c1ccc(/C=C2\SC(=O)NC2=O)cc1`, the half-inhibitory concentration (IC50) in assay [2] came to 105 µM.

`O=C(O)CC[C@@H](NC(=O)c1cccc(CN(C(=O)CC(=O)O)c2ccc(/C=C3\SC(=O)NC3=O)cc2)c1)C(=O)O` gave a concentration for half-maximal inhibition (IC50) in assay [2] of 15 µM.

As for `O=C(O)CC[C@@H](NC(=O)c1cc(CNc2ccc(/C=C3\SC(=O)NC3=O)cc2)ccc1F)C(=O)O`, the Activity in the assay on Escherichia coli [1] came to 71%.

In the case of `O=C(O)CC[C@@H](NC(=O)c1cc(CNc2ccc(/C=C3\SC(=S)NC3=O)cc2)ccc1F)C(=O)O`, the IC50 in assay [2] was determined as 253 µM.

As to `COC(=O)CC[C@@H](NC(=O)c1cccc(CN(C(=O)CC(=O)OC)c2ccc(/C=C3\SC(=S)NC3=O)cc2)c1)C(=O)OC`, the result in the assay with Staphylococcus aureus, in the assay on Enterococcus faecalis, in the assay with Escherichia coli [3] and with Pseudomonas aeruginosa was inactive.

For the compound `O=C(O)CC[C@@H](NC(=O)c1cccc(CNc2ccc(/C=C3\NC(=O)NC3=O)cc2)c1)C(=O)O`, in the assay on Escherichia coli [1], the Activity is 99%.

Turning to `O=C(O)CC[C@@H](NC(=O)c1cccc(CNc2cccc(OCC(=O)O)c2)c1)C(=O)O`, the Activity in the assay on Escherichia coli [1] was found to be 89%.

Take `COC(=O)CCC(=O)N(Cc1cccc(C(=O)N[C@H](CCC(=O)OC)C(=O)OC)c1)c1ccc(/C=C2\SC(=S)NC2=O)cc1`: the result in the assay with Staphylococcus aureus, in the assay on Enterococcus faecalis, in the assay with Escherichia coli [3] and with Pseudomonas aeruginosa was inactive.

Turning to `O=C(O)CC[C@@H](NC(=O)c1ccc(NCc2ccc(/C=C3\SC(=O)NC3=O)cc2)cc1)C(=O)O`, the Activity in the assay on Escherichia coli [1] is 88%.

For the origin of these results see ChEMBL document CHEMBL1800069, “Structure-based design of a new series of D-glutamic acid based inhibitors of bacterial UDP-N-acetylmuramoyl-L-alanine:D-glutamate ligase (MurD)” (J Med Chem, 2011).
